APP 5'UTR act – activators of APP 5'UTR luciferase reporter, primary screen, SH-SY5Y cells; SH-SY5Y APP 5'UTR luciferase reporter, luminescence; zero percent = DMSO vehicle wells; activation, % at 2 µM; actives 1% (n = 190,000); AID 1276, 2008;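 active = activation above a set limit, based on mean plus 3 SD of controls, cut at about 140% in these data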
STAT3 blocker – IL-6 driven STAT3 reporter inhibitors, primary screen, U3A cells, luciferase, luminescence, MLSCN library; inhibition, % at 5.5 µM; IL-6 STAT3-luciferase reporter; host cell line lacks STAT1; actives 0.89% (n = 190,000);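 active = inhibition above the mean inhibition across all screened compounds plus 3 SD, cut at about 44% in these data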;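 also: 0% = DMSO only wells and 100% = 100 µM nifuroxazide control wells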
STAT3 activator – IL-6 driven STAT3 reporter potentiators, primary screen, U3A cells, luciferase, luminescence, MLSCN library | IL-6 STAT3-luciferase reporter; 100% = signal with IL-6 EC80 alone | activation (% of control), % at 5.6 µM | actives 0.91% (n = 190,000);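 active = activation above the screen-wide mean of compound activation plus 3 SD, cut at about 130% in these data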;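 also: 0% = background luminescence of wells with medium and substrate only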
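Material: STAT3-luciferase reporter U3A cells; Probe or stimulus: IL-6 (33 ng/mL); Incubation: compound pre-incubation 1 h before IL-6, then 6 h stimulation at 37 °C; Technique: luminescence from STAT3-driven luciferase reporter; Evaluation: % activation versus median of IL-6-stimulated wells; Controls: IL-6-only high control.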
STAT1 blocker – STAT1 signaling inhibitors, primary screen, cell-based, HTS, luciferase reporter; actives 0.35% (n = 200,000); AID 920, 2007; NIH 3T3 STAT1-luciferase reporter, IFN-gamma, luminescence; inhibition, % at 5.5 µM;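 active = inhibition above a set limit, the mean inhibition across all tested compounds plus 3 SD, cut at about 34% in these data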;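 also: 0% = IFN-gamma with DMSO and 100% = IFN-gamma with 300 µM nifuroxazide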
STAT1 act – STAT1 signaling activators, primary screen, cell-based, HTS, luciferase reporter | NIH 3T3 STAT1-luciferase reporter, IFN-gamma, luminescence; 100% = IFN-gamma alone, no compound | activation (% of control), % at 5.5 µM | actives 2.6% (n = 200,000) | AID 932, 2007;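 active = activation above the screen-wide mean activation plus 3 SD, cut at about 130% in these data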;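 also: raw ratio to IFN-gamma control signal so 100% means no change and 0% no light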
NF-kB neuron act – activators of NF-kB expression in neurons, primary screen, cell-based, HTS; actives 1.6% (n = 190,000); human neuronal cells, NF-kB reporter expression; hits give high values; fold change at 12.5 µM; in the data active = fold change above about 3.3
STAT1 activ conf – STAT1 signaling activators, confirmation, cell-based, HTS, luciferase reporter; shares compounds with STAT1 act; NIH 3T3 STAT1-luciferase reporter, IFN-gamma potentiation, luminescence; 100% = IFN-gamma EC80 alone, no compound; activation (% of control), % at 5.7 µM; actives 97% (n = 1,200); AID 1262, 2008;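 active = activation above a set limit carried over from the earlier primary STAT1 screen, cut at about 140% in these data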;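 also: simple ratio to median IFN-gamma plus DMSO wells so 0% means no light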
NFkB act – NF-kB reporter activators, TNF-alpha stimulated, counter-screen for STAT1 activator project, cell-based, HEK293T, luciferase luminescence. shares compounds with STAT1 act. 100% = TNF-alpha with vehicle only. activation (% of control), % at 5.7 µM. actives 43% (n = 1,200). AID 1306, 2008;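 active = activation above the mean of solvent-only control wells plus 3 SD, set per campaign, cut at about 130% in these data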;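 also: TNF-alpha given at a submaximal dose yielding about 80% of full reporter signal; values are well signal over median control so 100% means no change and 0% no light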
STAT3 act STAT1c – STAT3 reporter activation by STAT1 hits, confirmation, counter-screen for STAT1 activator project, U3A cells, luciferase, luminescence; shares compounds with STAT1 act; IL-6; cells lack STAT1; 100 = IL-6 alone, no compound effect; activation (% of control), % at 5.7 µM; actives 46% (n = 1,200);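 active = activation above the solvent-only control well mean plus 3 SD, set per plate batch, cut at about 110% in these data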;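 also: 0% = no luminescence and 100% = median IL-6 plus DMSO wells; higher means more STAT3 reporter activation so hits are non-selective activators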
* marks the source's active call; other numbers are inactive results. The list is not random: actives were taken first. Their share in the collection is about 5.1%.

For O=C(NCCOc1ccc(Cl)cc1)c1ccc2ccccc2n1 the results were APP 5'UTR act 16.7, STAT3 blocker 12.5, STAT3 activator 93.0, STAT1 blocker -5.3, STAT1 act 103.5 and NF-kB neuron act 1.2.
O=C(Nc1ccc(C(=O)O)cc1)Nc1ccc(F)cc1F was read as APP 5'UTR act 16.1, STAT3 blocker 4.5, STAT3 activator 96.8, STAT1 blocker 4.1, STAT1 act 96.7 and NF-kB neuron act 1.16.
`Cc1cc2c(cc1C)CSC(c1c(O)ccc3ccccc13)SC2` gave APP 5'UTR act 21.0, STAT3 blocker 6.6, STAT3 activator 100.8, STAT1 blocker -3.3, STAT1 act 103.0 and NF-kB neuron act 1.11.
`COc1cccc(-c2cn3nc4c(nc3n2)CCCC4)c1` gave APP 5'UTR act 170.3*, STAT3 blocker 15.7, STAT3 activator 88.4, STAT1 blocker -65.9, STAT1 act 160.2*, NF-kB neuron act 3.56*, STAT1 activ conf 191.1*, NFkB act 111.1 and STAT3 act STAT1c 89.2.
For CC(C)Sc1ncnc2c1oc1ccccc12 the results were APP 5'UTR act -1.2, STAT3 blocker 8.1, STAT3 activator 94.7, STAT1 blocker -3.5, STAT1 act 103.2 and NF-kB neuron act 1.19.
N#Cc1cnc(Nc2nc3ccccc3o2)nc1-c1ccccc1 was read as APP 5'UTR act 4.9, STAT3 blocker 7.2, STAT3 activator 97.6, STAT1 blocker -10.2, STAT1 act 111.0 and NF-kB neuron act 1.37.
CCC(C)NC(=O)c1cc(-c2ccc(OC)cc2)on1 (stereo not drawn) was read as APP 5'UTR act 23.1, STAT3 blocker 14.2, STAT3 activator 89.0, STAT1 blocker -55.1, STAT1 act 156.9*, NF-kB neuron act 3.35*, STAT1 activ conf 178.8*, NFkB act 131.1 and STAT3 act STAT1c 106.9.
Screening Cc1ccccc1-c1nnc(Cc2ccccc2)o1 returned APP 5'UTR act 71.4, STAT3 blocker 6.5, STAT3 activator 97.7, STAT1 blocker -60.7, STAT1 act 153.6*, NF-kB neuron act 2.46, STAT1 activ conf 175.4*, NFkB act 135.3* and STAT3 act STAT1c 108.4.
`Cc1sc(NC(=O)c2ccco2)nc1-c1ccccc1` gave APP 5'UTR act 170.5*, STAT3 blocker 17.8, STAT3 activator 87.7, STAT1 blocker -111.2, STAT1 act 201.7*, NF-kB neuron act 6.88*, STAT1 activ conf 236.6*, NFkB act 135.1* and STAT3 act STAT1c 112.2*.
O=C1C2CC(O)CN2C(=O)N1c1ccccc1 (stereo not drawn) was read as APP 5'UTR act 2.6, STAT3 blocker 7.2, STAT3 activator 99.8, STAT1 blocker 3.9, STAT1 act 95.6 and NF-kB neuron act 1.4.
CCOC(=O)c1sc2nc3c(cc2c1N)COC(C)(CC)C3 (stereo not drawn) was read as APP 5'UTR act 174.8*, STAT3 blocker 22.5, STAT3 activator 83.9, STAT1 blocker -110.5, STAT1 act 200.8*, NF-kB neuron act 7.32*, STAT1 activ conf 287.2*, NFkB act 145.6* and STAT3 act STAT1c 108.4.

Screening data from PubChem.
